Screening results (PubChem BioAssay)
OX1R antag-1: blocks the human orexin 1 receptor; CHO/OX1R cells, Fluo-8 calcium fluorescence, orexin A; inhibition, % at 5 µM; 330,000 compounds, 0.43% hits;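 active = inhibition above its plate's threshold, mean inhibition of all tested compounds on the plate plus 3 SD, cut at about 37% in these data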
TAAR1 agonist: agonists of human TAAR1 | activation, % at 3 µM | CHO RD-HGA16 TAAR1, Fluo-8 calcium fluorescence; vehicle wells 0%, saturating PEA agonist 100% | 360,000 compounds, 0.99% hits | AID 624467;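 active = activation above the mean activation of all test compounds in the run plus 3 SD, cut at about 38% in these data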
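Assay system: CHO-derived RD-HGA16 cells with stable Gα16 and human TAAR1; timing: 17-24 h seeding, 75 min 37 °C dye, 30 min RT; read-out: % activation from peak over basal fluorescence ratio, DMSO-to-PEA scaled; measured by: kinetic Fluo-8 calcium fluorescence; benchmarks: low control DMSO, high control PEA (EC100); doses: 3 µM single concentration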
OX1R antag-2: antagonists of human orexin 1 receptor (OX1R). O43613. OX1R-expressing cells, FRET antagonist read-out. inhibition, % at 6.6 µM. 330,000 compounds, 1.8% hits. AID 485270; in the data active = inhibition mostly above about 38%, no sharp cut-off; inactive = mostly below about 40%
CHO parental Ca: counter-screen: ATP calcium response change in parental CHO cells; inhibition, % at 5.6 µM; parental CHO-K1, ATP-induced calcium, Fluo-8 fluorescence; 330,000 compounds, 0.63% hits;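 active = inhibition above that plate's mean sample inhibition plus 3 SD, cut at about 26% in these data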
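Assay system: untransfected parental CHO cell line. Also added: ATP agonist challenge. Dosing: one dose, 5.6 µM nominal. Measured by: Fluo-8 fluorescence. Read-out: % inhibition. Benchmarks: ATP wells versus no-ATP DMSO wells. Repeats: no replicates.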
GPR7 antagonist: human neuropeptides B/W receptor 1 antagonism | GPR7-expressing cells, fluorescence antagonist assay | inhibition, % at 4.4 µM | 290,000 compounds, 1.1% hits | P48145; in the data active = inhibition above about 16%, passing the limit was not always enough;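 note: cells stimulated with the agonist NPW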
Target sequence (P48145 whole entry, looked up): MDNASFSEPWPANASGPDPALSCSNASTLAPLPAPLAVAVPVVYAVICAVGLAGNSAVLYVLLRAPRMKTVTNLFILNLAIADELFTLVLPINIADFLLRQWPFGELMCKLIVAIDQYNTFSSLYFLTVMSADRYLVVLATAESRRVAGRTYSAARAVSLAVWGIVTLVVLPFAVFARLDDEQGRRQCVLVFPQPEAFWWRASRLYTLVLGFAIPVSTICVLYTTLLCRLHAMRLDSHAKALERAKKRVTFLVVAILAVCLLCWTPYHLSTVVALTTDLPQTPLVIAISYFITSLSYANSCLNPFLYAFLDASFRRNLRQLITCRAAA
TAAR1 antag: human TAAR1 antagonism. CHO RD-HGA16 TAAR1, Fluo-8 calcium fluorescence, antagonist. 360,000 compounds, 1.5% hits. AID 624466. inhibition, % at 3 µM;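 active = inhibition above a per-plate cutoff, the mean inhibition of test compounds on that plate plus 3 SD, cut at about 49% in these data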
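test system = CHO RD-HGA16 cells bearing hTAAR1 | replication = singlicate | controls = DMSO-only wells and EC80 β-PEA-stimulated wells | reagent = EC80 β-phenethylamine stimulus | read-out basis = percent inhibition of PEA-evoked calcium signal, max/basal emission ratio | schedule = seeding 17-24 h prior, 75-min 37 °C, 30-min RT dye loading | signal = kinetic Fluo-8 calcium fluorescence measurement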
OX1R Fluo8 conf: OX1R (human) antagonism, confirmed; 1,100 compounds, 38% hits; AID 492963; inhibition, % at 5 µM; CHO/OX1R cells, orexin A calcium Fluo-8 fluorescence; shares compounds with OX1R antag-1; in the data active = inhibition above about 29%
CHO Ca triplic: counter-screen: parental CHO calcium response change, triplicate | shares compounds with OX1R antag-1 | parental CHO-K1, ATP-induced calcium, Fluo-8 fluorescence | inhibition, % at 5.6 µM | 1,100 compounds, 9.3% hits;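 active = inhibition above a per-plate limit, the mean inhibition of that plate's test compounds plus 3 SD, cut at about 25% in these data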
OX1R HTRF confirm: OX1R (human) antagonism, HTRF confirmed | shares compounds with OX1R antag-2 | OX1R-expressing cells, HTRF antagonist assay | inhibition, % at 6.6 µM | AID 492964 | 1,800 compounds, 49% hits; in the data active = inhibition above about 55%;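 note: CHO cells expressing OX1R stimulated with orexin A at about EC80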
CHO-K1 HTRF cnt: counter-screen for OX1R antagonists: effect in parental CHO-K1 cells | HTRF counterscreen | AID 493232 | inhibition, % at 6.6 µM | shares compounds with OX1R antag-2 | 1,800 compounds, 48% hits; in the data active = inhibition above about 17%
A number is an active result; - = inactive; . = not tested or not shown; + = active, no number. This is a sample that favours compounds with a hit; in the whole collection about 4.6% have one here.

SMILES | OX1R antag-1 | TAAR1 agonist | OX1R antag-2 | CHO parental Ca | GPR7 antagonist | TAAR1 antag | OX1R HTRF confirm | CHO-K1 HTRF cnt | others
O=c1[nH]c(O)c(N=Nc2cccc(S(=O)(=O)N3CCOCC3)c2)c(=O)[nH]1 | - | - | 87.9 | - | - | - | 54.9 | 78.8
CN1C(=O)C(=Cc2ccc(N3CCCCCC3)o2)C(=O)N(C)C1=S | - | - | - | - | - | - | . | .
CC(C)(C)C(=O)N1Cc2cc(-c3cccc(F)c3)ccc2-n2nncc2C1 | . | - | . | . | . | - | . | .
COc1ccc(N=Nc2c(O)[nH]c(=S)[nH]c2=O)cc1 | - | - | + | - | - | - | 63.1 | 99.8
OCC[n+]1c2ccccc2nc2ccc(N3CCOCC3)cc21 | - | - | 113.1 | - | - | - | - | 75.9
Cc1ccc(C(=O)n2cc(CCN3CCS(=O)(=O)CC3)c3ccccc32)cc1 | - | - | - | - | - | - | . | .
O=C(NC1CN2CCC1CC2)c1ccc(-c2ccc([N+](=O)[O-])cc2)o1 (stereo not drawn) | - | - | 83.9 | - | - | - | - | 56.3
Cc1cccc(C(=O)Nc2ccc3c(c2)CC2(C(=O)N(C)C(=O)N(C)C2=O)C2CCCN32)c1 (stereo not drawn) | - | . | - | - | - | . | . | .
CCC(=NCCO)c1c(O)n(C2CCCCC2)c(=O)[nH]c1=O | - | - | - | - | - | - | . | .
CN1C(=O)C(=Cc2ccc(N3CCOCC3)o2)C(=O)N(C)C1=O | - | - | 123.3 | - | - | - | 65.3 | 90.0
Cc1ccccc1N1C(=O)NC(=O)/C(=C\c2cc(Br)c(N3CCOCC3)o2)C1=O | - | - | - | - | - | - | . | .
CN1CCC(N(C)c2nc(-c3ccc([N+](=O)[O-])cc3)nc3ccccc23)CC1 | . | - | . | . | - | - | . | .
O=c1[nH]c(=S)[nH]c(O)c1N=Nc1ccc2c(c1)OCCO2 | - | - | 145.9 | - | - | - | 61.6 | 65.8
O=c1[nH]c(=S)[nH]c(O)c1N=Nc1cccc(S(=O)(=O)N2CCOCC2)c1 | - | - | 96.6 | - | - | - | 59.7 | 66.3
O=c1[nH]c(=S)[nH]c(O)c1N=Nc1ccc(S(=O)(=O)N2CCOCC2)cc1 | - | - | 140.2 | - | - | - | - | 64.6
O=C(NC1CCCCC1)[C@@H]1CC=C[C@@H]2CCN(Cc3ccccc3)C(=O)[C@@H]21 | - | - | 75.3 | - | . | - | 74.4 | - | OX1R Fluo8 conf=47.5;CHO Ca triplic=-
CCOc1ccc(-n2c(-c3ccoc3)nc3ccccc3c2=O)cc1 | - | - | - | - | - | - | . | .
CC1(C)CC[C@]2(C)CC[C@]3(C)C4C[C@@H]5OO[C@@]6(O5)C(CCCC6(C)C)[C@]4(C)CC[C@@]3(C)C2C1 (stereo partly drawn) | - | . | - | - | . | . | . | .
COc1ccccc1NC(=O)COC(=O)c1cn(C)c2ccccc12 | 47.3 | - | 54.1 | - | . | - | - | - | OX1R Fluo8 conf=-;CHO Ca triplic=-
COC(=O)C1=C(c2cc3ccccc3o2)C[C@@H]2CC[C@H]1N2C | - | - | - | - | . | - | . | .
O=C(O)c1ccccc1N=Nc1c(O)[nH]c(=O)[nH]c1=O | - | - | 111.4 | - | - | - | - | 76.0
O=C(CCc1ccccc1)N1Cc2cc(N3CCOCC3)ccc2-n2nncc2C1 | . | - | . | . | . | - | . | .
COc1ccccc1C(=O)Nc1ccc2c(c1)CC1(C(=O)N(C)C(=O)N(C)C1=O)C1CCCN21 (stereo not drawn) | - | - | 66.7 | - | - | - | 90.2 | 19.6 | OX1R Fluo8 conf=42.8;CHO Ca triplic=-
COC(=O)C1=C(c2cccc(OC)c2OC)C[C@@H]2CC[C@H]1N2C(=O)N1CCCC1 | - | - | - | - | . | - | . | .
